Laboratory results as given in ChEMBL document CHEMBL4699581, “Design, synthesis, and biological evaluation of N-arylpiperazine derivatives as interferon inducers” (Bioorg Med Chem Lett, 2020).
Activity calls are given as the source filed them. The calls are words filed in the database; no cut-off is given here.

Legend:
Type in all cases: cell-based
[1] = test system: THP-1; assay: Induction of type-1 IFN signalling in human THP-1 cells assessed as increase in type-1 interferon-induced ISG54-ISRE promoter activity by measuring increase in transcriptional activity of luciferase reporter gene at 40 uM by secreted luciferase reporter gene assay relative to control; conditions: filed as activator
Outline: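 THP-1 monocytes carry an ISRE reporter (ISG54 minimal promoter with five ISRE elements) that drives a secreted luciferase. Each compound was tested at 40 μM. Luminescence was read and expressed as relative units normalized to a DMSO control, as mean ± standard deviation.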

[2] = Cytotoxicity against human THP-1 cells assessed as cell viability at 40 uM relative to control; conditions: read-out: Activity
Outline: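 THP-1 viability was measured in parallel with the ISRE reporter readout after treatment with 40 μM of each compound. Results are given as mean ± standard deviation.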

[3] = test system: THP-1; assay: Induction of type-1 IFN signalling in human THP-1 cells assessed as increase in IFNbeta secretion at 20 uM by ELISA; conditions: filed as activator
Outline: (§1)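 IFNβ and IP-10 released extracellularly from treated THP-1 cells were quantified by ELISA.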

[4] = test system: THP-1; assay: Induction of type-1 IFN signalling in human THP-1 cells assessed as increase in IP-10 secretion at 20 uM by ELISA; conditions: filed as activator; outline: as §1
[5] = test system: THP-1; assay: Induction of type-1 IFN signalling in human THP-1 cells assessed as increase in IFN-stimulated IFNbeta mRNA expression at 50 uM by qPCR analysis; conditions: filed as activator
[6] = test system: THP-1; assay: Induction of type-1 IFN signalling in human THP-1 cells assessed as increase in IFN-stimulated CXCL10 mRNA expression at 50 uM by qPCR analysis; conditions: filed as activator
[7] = test system: THP-1; assay: Induction of type-1 IFN signalling in human THP-1 cells assessed as increase in IFN-stimulated IRF7 mRNA expression at 50 uM by qPCR analysis; conditions: filed as activator
[8] = test system: THP-1; assay: Induction of type-1 IFN signalling in human THP-1 cells assessed as increase in IFN-stimulated IFIT3 mRNA expression at 50 uM by qPCR analysis; conditions: filed as activator
[9] = test system: THP-1; assay: Induction of type-1 IFN signalling in human THP-1 cells assessed as increase in IFN-stimulated OAS1 mRNA expression at 50 uM by qPCR analysis; conditions: filed as activator
[10] = Induction of type-1 IFN signalling in human THP-1 cells assessed as increase in type-1 IFN-induced ISG54-ISRE promoter activity by measuring increase in transcriptional activity of luciferase reporter gene by secreted luciferase reporter gene assay
Outline: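 The THP-1 secreted-luciferase ISRE reporter (ISG54 minimal promoter plus five ISREs) was tested across a dose range. Luminescence was read as fold change over control. EC50 was calculated and Emax was interpolated from the dose-response curve.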

[11] = test system: THP-1; assay: Cytotoxicity against human THP-1 cells assessed as cell viability at 2.5 to 40 uM; conditions: thp-1, 40 µM, dose 2.5-40 µM
Outline: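 THP-1 viability was tested across a range of treatment concentrations up to 40 µM, alongside the ISRE reporter dose-response.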

Structure (SMILES)	Activity [1] [RU]	viability at 40 µM [2] [%]	also measured
O=C(c1ccc(Cl)cc1Cl)N1CCN(c2cccc(Cl)c2Cl)CC1	2.3	86	–
O=C(c1ccc(C(F)(F)F)cc1)N1CCN(c2cccc(Cl)c2Cl)CC1	1.8	90	–
O=C(c1cnccn1)N1CCN(c2cccc(Cl)c2Cl)CC1	2.5	89	–
Fc1ccc(NC(=S)N2CCN(c3cccc(Cl)c3Cl)CC2)cc1	1.3	81	–
COc1cccc(NC(=O)N2CCN(c3cccc(Cl)c3Cl)CC2)c1	2.7	87	–
O=[N+]([O-])c1ccc(NC(=S)N2CCN(c3cccc(Cl)c3Cl)CC2)cc1	1.1	97	–
CCCCCCCCCCCCC(=O)N1CCN(c2cccc(Cl)c2Cl)CC1	1.3	89	–
O=C(CCc1ccccc1C(F)(F)F)N1CCN(c2cccc(Cl)c2Cl)CC1	2.5	96	–
S=C(Nc1ccc(Br)cc1)N1CCN(c2cccc(Cl)c2Cl)CC1	0.4	46	–
COc1cc(OC)cc(C(=O)N2CCN(c3cccc(Cl)c3Cl)CC2)c1	1.9	83	–
COc1cc(CC(=O)N2CCN(c3cccc(Cl)c3Cl)CC2)cc(OC)c1OC	5.2	98	Activity [3]: Active; Activity [4]: Active; Activity [5]: Active; Activity [6]: Active; Activity [7]: Active; Activity [8]: Active; Activity [9]: Active; EC50 [10]: 13.1 µM; Activity [11]: Non-Toxic
S=C(Nc1ccc(Cl)cc1)N1CCN(c2cccc(Cl)c2Cl)CC1	1.2	99	–
O=C(Nc1cccc(OC(F)(F)F)c1)N1CCN(c2cccc(Cl)c2Cl)CC1	3	70	–
O=C(Nc1ccc(F)cc1)N1CCN(c2cccc(Cl)c2Cl)CC1	2.1	95	–
O=C(Nc1ccc([N+](=O)[O-])cc1)N1CCN(c2cccc(Cl)c2Cl)CC1	1	90	–
S=C(Nc1cccc(Br)c1)N1CCN(c2cccc(Cl)c2Cl)CC1	1.5	85	–
O=C(Nc1cccc(C(F)(F)F)c1)N1CCN(c2cccc(Cl)c2Cl)CC1	3.3	76	–
O=C(Nc1ccc(C(F)(F)F)cc1)N1CCN(c2cccc(Cl)c2Cl)CC1	3.9	61	–
COc1ccc(NC(=O)N2CCN(c3cccc(Cl)c3Cl)CC2)cc1	3.3	98	–
O=C(Nc1ccc(OC(F)(F)F)cc1)N1CCN(c2cccc(Cl)c2Cl)CC1	4.2	96	–
O=C(Cc1cc(F)c(F)cc1F)N1CCN(c2cccc(Cl)c2Cl)CC1	2.8	101	–
COc1ccc(C(=O)N2CCN(c3cccc(Cl)c3Cl)CC2)cc1	3.7	81	–
CC(C)NC(=S)N1CCN(c2cccc(Cl)c2Cl)CC1	1.2	84	–
Cc1cc([N+](=O)[O-])ccc1C(=O)N1CCN(c2cccc(Cl)c2Cl)CC1	1.4	84	–
O=C(c1cccc(C(F)(F)F)c1)N1CCN(c2cccc(Cl)c2Cl)CC1	2.8	105	–
